32 compounds from ChEMBL document CHEMBL1828561, “Identification of a potent and selective free fatty acid receptor 1 (FFA1/GPR40) agonist with favorable physicochemical and in vitro ADME properties” (J Med Chem, 2011) can be followed below.

One may read the EC50 as the concentration at which the effect is half-maximal. The Papp is a coefficient for how fast a substance crosses the barrier. As a reminder, the inhibition is the drop in the measured response relative to a control, in per cent. One may read the logD as the decadic logarithm of the distribution of all forms, ionised or not, between an organic phase and buffer at a given pH. Low values mean lower lipophilicity, high ones higher lipophilicity. Usually solubility stands for the concentration that dissolves in the medium under given conditions. Lower therefore signals a poorly soluble substance. By Papp A→B is commonly meant the apparent permeability from the apical to the basolateral side of a cell layer.

Data set [1] concerns the target T1, Free fatty acid receptor 1 (Homo sapiens, UniProt O14842). Description: Agonist activity at human FFA1 receptor expressed in human 1321N1 cells assessed as calcium mobilization by fluorescence spectrophotometry relative to 10 uM TUG-20. The data set is classed as functional, cell-based. The procedure, abridged:
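Human FFA1 stably expressed in 1321N1 cells kept under G418 selection, 30000–40000 cells/well. After 24 h, washed in Krebs-HEPES pH 7.4 and loaded 1 h at 37 °C with 1.5 μM Oregon Green 488 BAPTA-1/AM. Compound injected at 10-fold concentration at 37 °C; fluorescence ex 485/em 520 nm over 50 × 0.4 s. Efficacy as % of maximal response to 10 μM TUG-20.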
(In general: Calcium assays in cells follow changes in intracellular calcium, usually with a dye or a luminescent sensor.)

In data set [2] the target is T1, Free fatty acid receptor 1. Kind of data set: Agonist activity at human FFA1 receptor expressed in human 1321N1 cells assessed as calcium mobilization by fluorescence spectrophotometry. The data set is classed as functional, cell-based.
A short description of data set [3]: Apparent permeability across methotrexate treated human HT-29 cells. Type of data set: ADME, cell-based. A digest of the protocol: (§1)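 HT29-MTX mucus-producing cells, passage 32, grown 23 days (TEER > 750 Ω cm²). Compound at 100 μM (10 mM DMSO stock diluted 1:100 in buffer). […] Non-permeated drug measured for recovery. Monolayer integrity checked by 20 μM carboxyfluorescein after 1 h and TEER.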

Data set [4] can be described thus: Permeability across methotrexate treated human HT-29 cells assessed as compound recovery. The data set is classed as ADME, cell-based. The conditions noted are these: read-out: Activity. A digest of the protocol:
as §1

The target in another data set is CYP2D6 (Homo sapiens, UniProt P10635). Kind of data set: Inhibition of CYP2D6 at 10 uM. The data set is classed as ADME.
A further data set relates to Liver. Description: Metabolic stability in human liver S9 fraction. Type of data set: ADME, subcellular.
Data set [5] in a line: Plasma protein binding in human. Particulars: read-out: PPB (converted). The data set is classed as ADME, cell-free.
Data set [6] is described as follows: Chemical stability of the compound in PBS at 37 degC for 12 days. Particulars: read-out: Stability. The data set is classed as physicochemical. The procedure, abridged: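 Stability followed in PBS at 37 °C over 12 days.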
The next data set addresses CYP3A4 (Homo sapiens, UniProt P08684). Kind of data set: Inhibition of CYP3A4 at 10 uM. The data set is classed as ADME.
The nature of data set [7]: Octanol-phosphate buffer partition coefficient, log D of the compound at pH 7.4 by HPLC analysis. Type of data set: physicochemical.
A short description of data set [8]: Aqueous solubility of the compound in PBS at pH 7.4. Type of data set: physicochemical. The procedure, abridged:
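Solubility measured in PBS at pH 7.4.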

The target of the next data set is T2, CYP1A2 (Homo sapiens, UniProt P05177).
T2 sequence (P05177 whole entry): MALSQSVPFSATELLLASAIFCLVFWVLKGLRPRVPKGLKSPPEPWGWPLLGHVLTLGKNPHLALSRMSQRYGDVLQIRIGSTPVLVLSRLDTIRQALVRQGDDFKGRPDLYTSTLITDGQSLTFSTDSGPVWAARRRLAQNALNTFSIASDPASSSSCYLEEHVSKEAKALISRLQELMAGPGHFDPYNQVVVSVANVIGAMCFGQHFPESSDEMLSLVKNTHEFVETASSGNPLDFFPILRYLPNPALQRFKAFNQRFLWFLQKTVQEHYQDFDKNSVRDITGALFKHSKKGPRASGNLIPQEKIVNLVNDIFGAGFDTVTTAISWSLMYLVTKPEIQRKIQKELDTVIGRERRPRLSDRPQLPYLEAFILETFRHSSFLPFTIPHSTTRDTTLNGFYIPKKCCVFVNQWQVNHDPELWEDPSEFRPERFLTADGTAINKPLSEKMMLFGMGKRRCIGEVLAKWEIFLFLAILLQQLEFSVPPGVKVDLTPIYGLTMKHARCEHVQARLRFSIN
Kind of data set: Inhibition of CYP1A2 at 10 uM. Type of data set: ADME.

Another data set has as its target CYP2C9 (Homo sapiens, UniProt P11712). Description: Inhibition of CYP2C9 at 10 uM. Type of data set: ADME.
The nature of data set [9]: Octanol-water partition coefficient, log D of the compound at pH 7.4 by HPLC analysis. Type of data set: physicochemical. A digest of the protocol: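 Distribution between n-octanol and water (PBS), pH 7.4, determined experimentally.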
A further data set deals with CYP2C19 (Homo sapiens, UniProt P33261). Description: Inhibition of CYP2C19 at 10 uM. The data set is classed as ADME.
A short description of data set [10]: Inhibition of P-glycoprotein at 100 uM. The procedure, abridged:
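P-glycoprotein inhibition tested at 100 μM compound.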

The nature of data set [11]: Apparent permeability from apical to basolateral side of human Caco2/TC7 cells. Type of data set: ADME, cell-based. Particulars: Caco-2. The procedure, abridged:
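Caco-2 TC7 monolayers, apical to basolateral transport at pH 6.5 apical/7.4 basolateral.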

Converted amounts (≈) assume the structure as drawn.

T1 sequence (O14842 whole entry): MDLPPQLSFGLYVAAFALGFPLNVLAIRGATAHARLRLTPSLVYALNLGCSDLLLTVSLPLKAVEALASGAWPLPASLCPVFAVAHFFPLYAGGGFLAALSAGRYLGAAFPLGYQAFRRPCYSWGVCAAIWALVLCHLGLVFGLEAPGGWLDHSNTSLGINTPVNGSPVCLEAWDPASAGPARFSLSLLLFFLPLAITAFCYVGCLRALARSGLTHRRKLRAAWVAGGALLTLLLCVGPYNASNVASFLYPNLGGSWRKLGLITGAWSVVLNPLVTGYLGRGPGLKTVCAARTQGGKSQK
Chain of CYP2D6 (P10635 whole entry): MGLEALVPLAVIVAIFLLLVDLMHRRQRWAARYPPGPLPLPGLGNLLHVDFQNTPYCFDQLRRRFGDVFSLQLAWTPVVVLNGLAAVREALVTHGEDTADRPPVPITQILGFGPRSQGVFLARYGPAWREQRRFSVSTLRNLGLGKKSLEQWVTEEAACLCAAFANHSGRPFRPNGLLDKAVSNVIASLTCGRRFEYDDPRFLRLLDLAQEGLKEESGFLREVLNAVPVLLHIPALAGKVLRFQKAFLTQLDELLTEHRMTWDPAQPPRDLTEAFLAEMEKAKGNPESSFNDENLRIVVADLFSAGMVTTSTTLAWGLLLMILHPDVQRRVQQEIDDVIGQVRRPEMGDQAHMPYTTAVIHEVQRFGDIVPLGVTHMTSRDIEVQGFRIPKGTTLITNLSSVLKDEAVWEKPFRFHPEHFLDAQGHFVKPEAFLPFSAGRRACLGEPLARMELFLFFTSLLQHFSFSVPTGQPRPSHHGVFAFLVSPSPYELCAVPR
Chain of CYP3A4 (P08684 whole entry): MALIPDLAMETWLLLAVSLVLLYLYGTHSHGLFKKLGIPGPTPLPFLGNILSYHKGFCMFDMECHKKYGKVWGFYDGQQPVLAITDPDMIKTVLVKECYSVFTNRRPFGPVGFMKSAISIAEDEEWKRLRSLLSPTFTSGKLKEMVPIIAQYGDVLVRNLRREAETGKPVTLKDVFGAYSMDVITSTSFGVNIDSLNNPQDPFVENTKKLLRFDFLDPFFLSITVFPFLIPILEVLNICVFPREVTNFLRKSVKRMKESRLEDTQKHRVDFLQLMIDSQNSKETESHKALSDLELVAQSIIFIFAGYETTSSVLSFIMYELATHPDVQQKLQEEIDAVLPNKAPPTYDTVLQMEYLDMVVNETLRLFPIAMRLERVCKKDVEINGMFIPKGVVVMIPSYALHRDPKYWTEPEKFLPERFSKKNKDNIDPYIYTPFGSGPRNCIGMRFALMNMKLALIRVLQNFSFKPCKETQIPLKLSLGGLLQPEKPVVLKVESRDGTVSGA
Chain of CYP2C19 (P33261 whole entry): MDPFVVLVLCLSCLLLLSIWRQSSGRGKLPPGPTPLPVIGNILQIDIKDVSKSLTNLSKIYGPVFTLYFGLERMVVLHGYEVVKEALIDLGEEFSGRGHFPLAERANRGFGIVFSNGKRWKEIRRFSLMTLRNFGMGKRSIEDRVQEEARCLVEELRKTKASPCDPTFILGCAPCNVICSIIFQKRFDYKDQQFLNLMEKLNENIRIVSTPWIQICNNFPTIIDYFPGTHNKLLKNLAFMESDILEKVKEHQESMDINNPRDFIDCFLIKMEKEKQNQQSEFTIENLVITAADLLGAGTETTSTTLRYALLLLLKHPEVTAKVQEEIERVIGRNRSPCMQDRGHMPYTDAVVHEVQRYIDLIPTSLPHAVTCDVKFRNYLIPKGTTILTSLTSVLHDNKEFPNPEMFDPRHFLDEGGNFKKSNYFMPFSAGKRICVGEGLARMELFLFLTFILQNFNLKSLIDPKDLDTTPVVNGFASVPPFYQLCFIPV
Chain of CYP2C9 (P11712 whole entry): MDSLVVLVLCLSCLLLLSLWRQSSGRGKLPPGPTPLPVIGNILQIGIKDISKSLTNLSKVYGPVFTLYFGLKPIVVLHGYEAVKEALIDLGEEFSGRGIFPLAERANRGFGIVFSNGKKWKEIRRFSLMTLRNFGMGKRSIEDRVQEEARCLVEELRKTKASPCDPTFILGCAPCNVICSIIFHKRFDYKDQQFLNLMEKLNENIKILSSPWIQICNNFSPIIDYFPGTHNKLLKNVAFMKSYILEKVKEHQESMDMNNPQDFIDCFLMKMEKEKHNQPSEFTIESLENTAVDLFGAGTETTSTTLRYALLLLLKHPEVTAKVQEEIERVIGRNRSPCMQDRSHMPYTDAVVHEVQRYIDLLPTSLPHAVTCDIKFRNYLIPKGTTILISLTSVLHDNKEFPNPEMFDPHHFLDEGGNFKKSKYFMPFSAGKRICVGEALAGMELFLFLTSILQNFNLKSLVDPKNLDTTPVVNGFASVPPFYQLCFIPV

`Cc1c(C#Cc2ccc(CCC(=O)O)cc2)ccnc1F`: the Efficacy in data set [1] stood at 101%. The EC50 in [2] is 0.12 µM.

Take `Cc1cnc(Cl)nc1C#Cc1ccc(CCC(=O)O)cc1`: the Efficacy in data set [1] was 121%. In [2], the EC50 is 4.27 µM.

`O=C(O)CCc1ccc(C#Cc2ccnc(F)c2)cc1`: the Efficacy in data set [1] came to 98%. Also, the EC50 in [2] was 0.513 µM.

On to `O=C(O)CCc1ccc(C#Cc2ccnc(Cl)n2)cc1`, for which the Efficacy in data set [1] amounted to 131%. Also, the EC50 in data set [2] is 9.12 µM.

For the compound `Cc1cnc(F)c(C#Cc2ccc(CCC(=O)O)cc2)c1`, in data set [1], the Efficacy was found to be 98%. In [2], the EC50 is 0.661 µM.

`O=C(O)CCc1ccc(C#Cc2ccnc(Cl)c2Cc2ccccc2)cc1`: the Efficacy in [1] amounted to 101%. In [2], the EC50 is 0.794 µM.

As for `Cc1cc(C#Cc2ccc(CCC(=O)O)cc2)ccn1`, in data set [1], the Efficacy came out at 102%.

For `O=C(O)CCc1ccc(C#Cc2ccnc3cc(Cl)ccc23)cc1`, the Efficacy in [1] came to 125%. The EC50 in [2] is 0.0794 µM.

Take `Cc1c(C#Cc2ccc(CCC(=O)O)cc2)ccnc1Cl`: the Efficacy in data set [1] came out at 101%. For the same compound, the EC50 in [2] was 0.135 µM.

With `Cc1cccc(C#Cc2ccc(CCC(=O)O)cc2)n1`, in data set [1], the Efficacy stood at 108%. Also, the EC50 in data set [2] is 6.17 µM.

For the compound `O=C(O)CCc1ccc(C#Cc2cccs2)cc1`, in data set [1], the Efficacy stood at 97%. The EC50 in [2] is 0.251 µM.

Turning to `Cc1c(C#Cc2ccc(CCC(=O)O)cc2)cc(Cl)nc1Cl`, in data set [1], the Efficacy is 91%. Moreover, the EC50 in data set [2] is 0.0437 µM.

`O=C(O)CCc1ccc(C#Cc2ccnc(-c3ccccc3)c2)cc1`: in [1], the Efficacy amounted to 97%. Also, the EC50 in data set [2] was 0.186 µM.

For the compound `O=C(O)CCc1ccc(C#Cc2cccnc2Cl)cc1`, the Efficacy in data set [1] came out at 91%. Moreover, the EC50 in [2] is 0.603 µM.

Regarding `O=C(O)CCc1ccc(C#Cc2ccncc2)cc1`, in [1], the Efficacy amounted to 100%. The EC50 in data set [2] is 4.07 µM.

Regarding `O=C(O)CCc1ccc(C#Cc2cccnc2)cc1`, in data set [1], the Efficacy came out at 96%. Further, the EC50 in data set [2] was 6.03 µM.

As to `CC(C(=O)O)c1cccc(C(=O)c2ccccc2)c1` (centres undefined) [KETOPROFEN], in [3], the Papp was 151 nm/s. In addition, in data set [4], the recovery was determined as 80%.

As to `Cc1ccccc1C#Cc1ccc(CCC(=O)O)cc1`, the inhibition at 10 µM against CYP2D6 was 0%; against CYP3A4 it was -4%; against CYP1A2, -8%; on CYP2C9 it was -25%; against CYP2C19 it was -1%. This compound gave a Stability in the data set on Liver of 26%. In data set [5], the fraction unbound is 0.023. The remaining at 288 h in data set [6] stood at 99.9%. In addition, the logD in data set [7] and in data set [9] was 2.34 each time. The solubility in data set [8] came to 174 µM (≈ 46 µg/mL). The Efficacy in data set [1] was found to be 102%. Besides, in data set [10], the inhibition stood at 6.6%. In [2], the EC50 is 0.0457 µM. In addition, in [11], the Papp A→B came to 870 nm/s.

For the compound `O=C(O)CCc1ccc(C#Cc2ncccc2[N+](=O)[O-])cc1`, in [1], the Efficacy is 87%.

`Cc1ccsc1C#Cc1ccc(CCC(=O)O)cc1`: the Efficacy in data set [1] was 100%. Besides, in data set [2], the EC50 was 0.0759 µM.

On to `Cc1cnc(F)cc1C#Cc1ccc(CCC(=O)O)cc1`, for which the Efficacy in [1] amounted to 99%. Besides, in data set [2], the EC50 is 0.178 µM.

As for `O=C(O)CCc1ccc(C#Cc2ccc(Cl)nc2)cc1`, in data set [1], the Efficacy came to 98%. For the same compound, the EC50 in data set [2] was 0.708 µM.

Consider `O=C(O)CCc1ccc(C#Cc2ccnc(Cl)c2)cc1`, for which the Efficacy in data set [1] was 94%. In addition, the EC50 in data set [2] is 0.295 µM.

As for `Cc1cc(C#Cc2ccc(CCC(=O)O)cc2)nc(Cl)n1`, the Efficacy in data set [1] worked out at 110%. Further, the EC50 in data set [2] was 2.75 µM.

With `COc1nccc(C#Cc2ccc(CCC(=O)O)cc2)n1`, the Efficacy in data set [1] amounted to 109%. Moreover, the EC50 in data set [2] was 9.55 µM.

Regarding `O=C(O)CCc1ccc(C#Cc2cncs2)cc1`, the Efficacy in data set [1] was 99%. For the same compound, the EC50 in [2] is 3.89 µM.

On to `C=CCc1c(C#Cc2ccc(CCC(=O)O)cc2)ccnc1Cl`, for which the Efficacy in data set [1] was 97%. The EC50 in data set [2] was 0.316 µM.

Regarding `COc1cc(C#Cc2ccc(CCC(=O)O)cc2)ccn1`, the Efficacy in data set [1] was found to be 98%. For the same compound, the EC50 in data set [2] was 0.525 µM.

Regarding `O=C(O)C1CC1c1ccc(C#Cc2cc(Cl)nc(Cl)c2)cc1` (racemic), the Efficacy in data set [1] stood at 96%.

In the case of `O=C(O)CCc1ccc(C#Cc2ccnc(Oc3ccccc3)c2)cc1`, in data set [1], the Efficacy was 94%. Besides, the EC50 in [2] is 0.479 µM.

Consider `O=C(O)CCc1ccc(C#Cc2ccccn2)cc1`, for which the Efficacy in [1] was 98%. Also, the EC50 in [2] was 13.2 µM.

Turning to `Cc1ccccc1-c1cc(C#Cc2ccc(CCC(=O)O)cc2)ccn1`, in [1], the Efficacy is 92%. Moreover, the EC50 in [2] is 1.07 µM.
